Pemphigus Ab inh: blocks pemphigus antibody binding to human desmoglein-3. P32926. DSG3-coupled beads, scFv-anti-DSG3-GFP binding, flow cytometry; active compounds read low. binding (percent of control), % at 10 µM. 0.48% of 310,000 active. AID 588358;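 active = binding more than 3 SD below its plate's average and above zero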;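 note: hits lower antibody fragment binding to DSG3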
Target sequence (P32926 whole entry, looked up, the tested form may be a part): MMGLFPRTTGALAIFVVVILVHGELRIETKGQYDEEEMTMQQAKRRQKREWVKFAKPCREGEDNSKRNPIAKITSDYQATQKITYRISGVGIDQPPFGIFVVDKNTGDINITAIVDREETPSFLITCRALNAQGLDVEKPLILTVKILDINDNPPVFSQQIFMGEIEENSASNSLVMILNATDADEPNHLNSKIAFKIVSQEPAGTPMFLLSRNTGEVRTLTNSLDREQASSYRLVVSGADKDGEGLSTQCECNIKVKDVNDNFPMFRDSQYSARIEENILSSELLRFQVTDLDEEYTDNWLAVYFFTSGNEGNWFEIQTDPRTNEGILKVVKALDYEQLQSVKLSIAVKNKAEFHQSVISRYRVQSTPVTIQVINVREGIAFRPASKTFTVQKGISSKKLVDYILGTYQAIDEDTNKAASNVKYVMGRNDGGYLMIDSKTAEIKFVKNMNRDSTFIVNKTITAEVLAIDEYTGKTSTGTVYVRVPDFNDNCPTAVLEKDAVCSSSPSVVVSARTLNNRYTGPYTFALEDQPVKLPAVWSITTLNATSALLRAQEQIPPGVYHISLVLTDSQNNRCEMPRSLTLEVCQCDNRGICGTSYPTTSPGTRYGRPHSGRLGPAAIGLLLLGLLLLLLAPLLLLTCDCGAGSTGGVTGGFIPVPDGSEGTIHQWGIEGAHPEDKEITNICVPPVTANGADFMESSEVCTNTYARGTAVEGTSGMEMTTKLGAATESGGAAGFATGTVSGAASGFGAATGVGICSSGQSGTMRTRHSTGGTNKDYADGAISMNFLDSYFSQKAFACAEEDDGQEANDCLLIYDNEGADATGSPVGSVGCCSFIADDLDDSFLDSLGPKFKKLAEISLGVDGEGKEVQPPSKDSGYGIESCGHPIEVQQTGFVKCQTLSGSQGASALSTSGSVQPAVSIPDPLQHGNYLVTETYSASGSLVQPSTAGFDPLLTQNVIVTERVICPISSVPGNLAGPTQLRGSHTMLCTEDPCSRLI
Mcl-1 Bim block: inhibitors of Bim-Mcl-1 interaction, human. Q07820. Bead-based flow cytometry, Bim peptide-Mcl-1 binding. inhibition, % at 10 µM. 0.1% of 190,000 active. AID 1009; in the data active = inhibition above about 40%
T cell HTS: modulates CD8 T cell binding to vesicles. 2C CD8+ T cell-vesicle binding, flow cytometry; active compounds read low. AID 2052. 0.068% of 330,000 active. response (vesicle binding), % at 7 µM;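 active = response, share of CD8 T cells binding vesicles, and their 90th percentile fluorescence all below set limits, cut at about 80% in these data, passing the limit was not always enough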;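 note: values below 100% mean blocked vesicle binding to the CD8+ T cells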
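Assay system: 2C TCR transgenic mouse naive CD8+ T cells, MACS-purified | Read-out: CD8+ gate FL2 mean fluorescence as % of same-row positive control | Signal: High-throughput flow cytometry with anti-B7-1 and anti-CD8 staining | Timing: Binding step 1.5 h, 37 °C, antibody labelling 20 min, ice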
Mcl1-Noxa inh: disrupts binding of human Mcl-1 to Noxa peptide. TR-FRET Mcl-1/Noxa peptide binding, 2 h. inhibition, % at 21.7 µM. 1.5% of 220,000 active;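 active = compounds that cut the protein-peptide binding signal by more than 50% relative to plate controls in a single-dose test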;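 note: His-tagged Mcl-1 with rhodamine Noxa BH3 peptide and terbium anti-His antibody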
Mcl1-Bid inh: Mcl-1/Bid interaction inhibition; 0.97% of 220,000 active; Q07820; AID 1021; inhibition, % at 21.7 µM; TR-FRET Mcl-1/Bid-Dy647 peptide binding, 1536-well;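 active = compounds that cut the binding signal by more than half at the single screening dose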;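 note: His-tagged Mcl-1 with europium anti-His antibody binding Bid BH3 peptide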
MCL1 BIM primary: inhibitors of human MCL1 binding to BIM-BH3 peptide | Q07820 | GST-MCL1 / FITC-Bim-BH3 fluorescence polarization | inhibition, % at 10.9 µM | 0.68% of 320,000 active | AID 2057;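 active = inhibition above the mean inhibition of all tested compounds plus 3 SD, set per campaign, cut at about 40% in these data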;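 note: higher means more loss of mP so more displacement of Bim peptide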
A number is an active result; . = inactive; / = no result given. An excerpt weighted towards active compounds, which were near 2.3% of everything screened.

SMILES | Pemphigus Ab inh | Mcl-1 Bim block | T cell HTS | Mcl1-Noxa inh | Mcl1-Bid inh | MCL1 BIM primary
CC(=O)Nc1ccc2nc3ccccc3nc2c1 | / | / | . | . | . | 50
CCc1ccc(S(=O)(=O)/N=C2/C=C(Sc3ncn[nH]3)C(=O)c3ccccc32)cc1 | / | . | . | 101 | . | .
CC1CC(C)CN(S(=O)(=O)c2ccc(C(=O)OCC(=O)Nc3ccccc3)cc2)C1 (stereo not given) | . | / | / | / | / | /
COc1ccccc1C(=O)N/N=C/c1ccc2c(c1)OCO2 | . | / | . | / | / | .
Cc1ccc(NC(=O)c2cc(N3C(=O)C=CC3=O)ccc2Cl)cc1C | 89 | . | . | 77 | . | .
C/C(=N/Nc1ncc(Br)cn1)c1ccc([N+](=O)[O-])cc1 | . | / | . | / | / | .
CC(C)Cc1cc(-c2ccco2)c(C#N)c(N)n1 | . | 48 | . | . | . | .
O=C(Nc1nc(-c2ccco2)cs1)c1ccccc1 | . | . | . | 54 | . | .
Cc1onc(-c2ccccc2)c1C(=O)Nc1ccc(S(=O)(=O)Nc2nccs2)cc1 | . | / | . | . | . | .
CCOC(=O)C1(Cc2cccc(OC)c2)CCN(Cc2cc(OC)ccc2OC)CC1 | . | . | . | . | . | .
O=C(/C=C1\C(=O)Nc2ccccc21)/C=C1\C(=O)Nc2ccccc21 | . | / | / | 102 | 92 | /
Cc1cc(NS(=O)(=O)c2ccc(NC(=O)c3cc4cc(Br)ccc4oc3=O)cc2)no1 | . | . | . | . | 57.1 | .
COc1cccc(CNC(=O)c2ccc(F)c(S(=O)(=O)N3CCCCC3)c2)c1 | . | / | / | / | / | /
Cc1ccc(NC(=O)c2cc(NC(=O)c3ccco3)ccc2N2CCOCC2)cc1 | . | . | . | . | . | .
O=C(/C(=N/N=C/c1ccc(O)c(O)c1)c1ccccc1)c1ccccc1 | . | . | . | 50.5 | . | .
O=C1CSC(c2ccc(Cl)cc2)N1c1cccnc1 (stereo not given) | . | / | . | . | . | .
N#Cc1c(-c2ccco2)cc(-c2ccc(F)cc2)nc1N | . | . | . | 65 | . | .
CCOC(=O)c1c(NC(=O)c2cc(-c3cccc(O)c3)on2)sc(C(C)=O)c1C | . | . | . | 63 | . | .
Cc1ccccc1NC(=O)COc1ccccc1C | . | / | . | / | / | .
CN(C)c1ccc(NC(=O)Nc2ccc3snnc3c2)cc1 | . | . | . | 93 | . | .
Cn1ncc(Cl)c1C(=O)Nc1cccc(Cl)c1 | . | . | . | 52.1 | . | .
COC(=O)/C(=C/c1ccco1)NC(=O)c1ccc(Br)o1 | . | . | . | . | . | .
CC1(C)CC(=O)CC(=NCC(=O)O)C1 | . | . | . | 65.6 | . | .
N#CC1C(=N)Cc2ccccc2-c2ccccc21 (stereo not given) | . | / | / | / | / | /
CC1=NOC(=O)/C1=C\c1ccc(-c2ccc(Cl)cc2Cl)o1 | . | . | / | 87 | 88 | /
SMILES | Pemphigus Ab inh | Mcl-1 Bim block | T cell HTS | Mcl1-Noxa inh | Mcl1-Bid inh | MCL1 BIM primary
CCOc1ccc(CNc2ccc(N3CCCC3)cc2)cc1 | . | . | . | 66 | . | .
Cc1nc(SCc2nc3cc(Cl)c(F)cc3[nH]2)c2oc3ccccc3c2n1 | . | / | . | / | / | /
O=C(/C=C/c1cccs1)Nc1scc(-c2ccccc2)c1C(=O)O | / | . | / | . | 93 | /
COc1ccc(-c2ccc(CN3C(C(C)C)C(=O)N(Cc4cn(CCC5OCCO5)nn4)CCS3(=O)=O)cc2)cc1 (stereo not given) | . | / | / | / | / | /
Cc1cccc(NS(=O)(=O)c2ccc(OCC(=O)N3CCCC3)cc2)c1 | . | / | . | / | / | .
O=C(CSc1ccccc1)NCC(c1ccco1)N1CCCCC1 (stereo not given) | . | / | . | / | / | .
Cc1ccc(S(=O)(=O)Nc2ccccc2N2CCOCC2)cc1 | . | / | . | / | / | .
Cc1ccc(C(=O)Nc2nc(-c3ccccn3)cs2)o1 | . | / | . | . | . | .
CC(C)NC(=O)COc1coc(CN2CCN(c3ccccc3F)CC2)cc1=O | / | / | . | / | / | .
CC(COc1ccccc1)N(CCCl)Cc1ccccc1 (stereo not given) | . | . | . | . | 55 | .
COc1ccccc1C1C([N+](=O)[O-])=CC([N+](=O)[O-])=CN1C (stereo not given) | . | . | . | . | . | .
CC(=O)Oc1cc(C(=O)OCC(=O)N2CCc3ccccc3C2)cc(OC(C)=O)c1OC(C)=O | . | / | . | / | / | /
O=[N+]([O-])c1ccc(O)c2ncccc12 | . | . | . | 72.9 | . | .
COc1ccccc1C1CC(c2ccccc2)Nc2ncnn21 (stereo not given) | . | . | . | . | 97.3 | .
CCn1c(SCC(=O)Nc2ccc(OC)cc2)nc2nc3c(cc2c1=O)COC(C)(C)C3 | . | / | . | . | . | .
CC(SC(C)C(=O)NN=Cc1cccc(F)c1)C(=O)NN=Cc1cccc(F)c1 (stereo not given) | . | / | / | / | / | /
CCN(C(=O)Cn1c(Cl)nc2c1c(=O)n(C)c(=O)n2C)C1CCCCC1 | / | / | . | / | / | /
O=C(CNC(=O)OCc1ccccc1)Oc1ccc2ccc(=O)oc2c1 | . | / | . | / | / | .
CCOC(=O)C1(Cc2cccc(OC)c2)CCN(Cc2cccc(OC)c2OC)CC1 | . | 78.0 | . | . | . | .
COc1cc2[nH]c(=O)n(CCC(=O)N3CCN(c4cccc(C)c4C)CC3)c(=O)c2cc1OC | / | . | . | . | 53.7 | .
CCS(=O)(=O)NCc1ccc2c(c1)cc(C)n2C | . | . | . | . | 69.8 | .
O=C(Nc1ccc(Cl)c(Cl)c1)Nc1nc(-c2ccccc2)cs1 | . | . | . | 51 | . | .
O=[N+]([O-])c1cc(CN2CCOCC2)c2cccnc2c1O | / | . | / | 94.4 | . | /
Nc1cc2sc(-c3ccc(C(=O)O)cc3)nc2cc1Cl | . | . | . | . | . | .
COc1ccc(-c2cnc(N)nc2-c2ccc(OCc3ccccc3)cc2O)cc1 | . | / | . | . | . | .
SMILES | Pemphigus Ab inh | Mcl-1 Bim block | T cell HTS | Mcl1-Noxa inh | Mcl1-Bid inh | MCL1 BIM primary
CCCCN(C(=O)c1cc(S(=O)(=O)N2CCCCC2)ccc1Cl)c1c(N)n(CCC)c(=O)[nH]c1=O | . | / | / | / | / | /
CCCn1cc(CN2CCCC(C(=O)c3ccc4c(c3)OCO4)C2)c(C)n1 (stereo not given) | . | / | . | / | / | .
O=[N+]([O-])c1cc(/C=N/n2c(-c3ccncc3)n[nH]c2=S)ccc1Cl | . | . | . | 65 | . | .
COc1ccc(N(CCC(=O)Nc2ccccc2F)S(=O)(=O)c2ccc(C)cc2C)cc1 | . | / | . | / | / | .
CS(=O)(=O)N1CCc2cc(S(=O)(=O)NCCNS(=O)(=O)c3ccc4c(c3)CCN4S(C)(=O)=O)ccc21 | 77.2 | . | . | . | . | .
CC(=O)Nc1ccc(NC(=O)CSc2nnnn2-c2ccc(F)cc2)cc1 | 61 | / | . | / | / | .
CCC(C(=O)N1CCOCC1)n1c2ccccc2c2nc(=O)cc(C)n21 (stereo not given) | . | / | . | / | / | .
CC(=O)Nc1nonc1-c1nc2ccccc2n1N(C(C)=O)C(C)=O | / | . | . | 51.8 | . | .
Cc1[nH]c2ccccc2c1C(=O)C(=O)NCc1nnnn1-c1ccc(F)cc1 | . | / | / | / | / | /

Source: PubChem BioAssay (several laboratories)
